Rows were chosen to be rich in hits. Some 4% of all compounds tested hit in one or more screens of this group.
ERa coact pot = enhancers of ERα–SRC-1 coactivator binding, primary screen, biochemical, TR-FRET, ERα LBD, low estradiol | Estrogen receptor (Homo sapiens), P03372 | TR-FRET ERalpha-LBD/SRC-Cy5 coactivator binding, 2 h; 100 = basal binding, no effect | coactivator binding (% of control), % at 25.6 µM | 86,000 tested, 1.3% active | AID 639, 2007; in the data active means activity above about 200%;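 further: binding measured in presence of low estradiol as agonist stimulus; 0% = peptide alone without receptor and 100% = receptor with peptide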
Target sequence (P03372 whole entry, looked up, the tested form may be a part): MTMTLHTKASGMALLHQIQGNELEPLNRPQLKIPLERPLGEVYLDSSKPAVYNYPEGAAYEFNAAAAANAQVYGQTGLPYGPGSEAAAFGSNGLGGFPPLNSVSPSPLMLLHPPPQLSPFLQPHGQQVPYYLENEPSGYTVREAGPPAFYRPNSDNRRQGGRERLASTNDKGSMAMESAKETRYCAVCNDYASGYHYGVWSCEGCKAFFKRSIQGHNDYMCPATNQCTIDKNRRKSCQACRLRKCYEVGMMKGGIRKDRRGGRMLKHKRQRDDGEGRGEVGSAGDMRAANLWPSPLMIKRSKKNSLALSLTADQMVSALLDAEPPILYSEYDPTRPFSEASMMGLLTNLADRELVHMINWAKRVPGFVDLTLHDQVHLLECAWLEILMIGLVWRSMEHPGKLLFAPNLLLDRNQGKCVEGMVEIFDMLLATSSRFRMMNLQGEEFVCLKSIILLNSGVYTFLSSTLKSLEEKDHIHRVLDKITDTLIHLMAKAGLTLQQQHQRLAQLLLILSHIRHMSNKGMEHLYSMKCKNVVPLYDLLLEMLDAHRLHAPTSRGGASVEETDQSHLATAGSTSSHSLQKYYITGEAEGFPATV
ERa coact inh = ERα–SRC-1 coactivator interaction inhibitors, primary screen, biochemical, TR-FRET, ERα LBD, estradiol-bound; TR-FRET ER-alpha LBD / SRC-1 peptide; inhibition, % at 25.6 µM; 86,000 tested, 1.7% active; AID 629, 2007; in the data active means inhibition above about 50%;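 further: 0% = receptor plus peptide control and 100% = peptide only without receptor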
Smad3 FoxH1 inh = Smad3/FoxH1 peptide binding inhibitors, primary screen, biochemical, TR-FRET | TR-FRET Smad3/Dy647-FoxH1 peptide binding, europium anti-His | inhibition, % at 25 µM | 88,000 tested, 0.29% active | AID 630, 2007;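 active means compounds that reduce the energy-transfer binding signal between the protein and its labelled peptide by more than half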;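 further: 0% = Smad3 plus labelled peptide maximal FRET and 100% = peptide-only background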
FAK inh = FAK kinase inhibitors, primary screen, biochemical; biochemical FAK kinase activity assay; 97,000 tested, 0.84% active; inhibition, %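 (tested at 7 µM)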; Focal adhesion kinase 1 (Homo sapiens), Q05397; in the data active means inhibition above about 19%;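 further: 0% = DMSO and 100% = reference compound high control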
ERb coact inh = inhibitors of ERβ-SRC1 coactivator interaction, primary screen, biochemical, TR-FRET, ERβ LBD, SRC-1 peptide; TR-FRET ER-beta LBD / SRC1-Cy5 peptide binding; receptor agonist-loaded with 1 µM estradiol; inhibition, % at 25.6 µM; AID 633, 2007; 86,000 tested, 1.3% active; Estrogen receptor beta (Homo sapiens), Q92731;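 active means compounds whose percent inhibition of the receptor-coactivator binding signal exceeds about 50% in the single-dose screen, limit read from the data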;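 further: 0% = receptor plus peptide wells without compound and 100% = peptide-only wells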
HIV Rev-RRE inh = HIV-1 Rev-RRE binding inhibitors, primary screen, biochemical, FRET, protein-RNA interaction; P05866; inhibition, % at 8 µM; 97,000 tested, 0.79% active; Rev peptide-RRE RNA binding; AID 704, 2007;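 active means inhibition above the screen-wide mean plus 3 SD, cut at about 35% in these data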;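 further: 0% = median DMSO wells and 100% = median Neomycin B control wells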
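Assay system: Rev peptide and RRE RNA, both fluorescently labelled; times: 5 min preincubation and 15 min binding, 25 °C; detection: FRET, ex 480 nm, em 540 and 671 nm; read-out basis: % inhibition from 671/540 nm acceptor-to-donor ratio, scaled between controls; benchmarks: DMSO low control, neomycin B high control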
* hit, by the source's call; nt = no result shown; [ ] = remark or other dose.

SMILES | ERa coact pot | ERa coact inh | Smad3 FoxH1 inh | FAK inh | ERb coact inh | HIV Rev-RRE inh
Cc1cccc2c(SCC(=O)NCC3CCCO3)nc(-c3ccc(F)cc3)nc12 (stereo not given) | nt | nt | nt | -8.0 | nt | 2.5
Fc1cccc(Cl)c1/C=N/N=C1c2ccccc2-c2ccccc21 | nt | nt | 59.0* | nt | nt | nt
CN1Cc2sc(N)c(C#N)c2CC1(C)C | 92.0 | 9.7 | 10.3 | 6.7 | 12.3 | 76.8*
O=C(Cc1ccc(Cl)cc1)Nc1ccc(N2CCN(C(=O)c3ccco3)CC2)cc1 | 127.9 | 67.1*[fluorescence artefact?] | 3.4 | 2.1 | 31.7 | 0.7
CCOc1ccc(/C=c2\sc3nc(-c4ccco4)nn3c2=O)cc1OCC | 101.5 | 55.4* | 12.4 | 8.4 | 24.9 | 9.9
COc1ccccc1CN(Cc1nc2ccccc2c(=O)[nH]1)S(=O)(=O)c1ccc2ccccc2c1 | 279.6* | 24.7 | 0.4 | 4.4 | 19.7 | 12.3
Cc1ccc2oc(=O)c3cnn(CC(=O)N4CCCc5ccccc54)c3c2c1 | 265.4*[fluorescence artefact?] | -7.7 | -8.0 | -6.0 | -8.0 | -2.0
O=C(Nc1ccc(Cl)c(Cl)c1)N(CCCN1CCOCC1)Cc1cccs1 | 109.1 | -1.5 | 4.0 | 11.7 | -7.7 | 11.2
COc1cc2c3cc1Oc1c(OC)c(OC)cc4c1[C@@H](Cc1ccc(O)c(c1)Oc1ccc(cc1)C[C@@H]3N(C)CC2)CN(C)C4 | nt | nt | -7.0 | nt | nt | nt
Cc1oc(-c2ccc(F)cc2)cc1-c1nn2c(-c3ccco3)nnc2s1 | 83.5 | 81.9*[fluorescence artefact?] | -3.0 | 6.8 | 51.0*[fluorescence artefact?] | 10.1
COc1cc2[nH]c3c(N4CCN(c5ccccn5)CC4)ncnc3c2cc1OC | 675.8*[fluorescence artefact?] | -1.4 | 16.3 | 12.6 | 6.2 | 11.8
COc1ccc(C(=O)CSc2nnc(-c3ccccn3)n2Cc2ccco2)cc1 | 270.9*[fluorescence artefact?] | 14.0 | 13.0 | 2.5 | 13.8 | 4.9
CCOC(=O)C1=C(c2ccccc2)N=c2s/c(=C\c3cccc(O)c3)c(=O)n2C1c1cccs1 (stereo not given) | nt | nt | nt | 9.7 | nt | 8.7
COc1ccc(-n2c3c(cc(C(=O)Nc4ccc5c(c4)C(=O)NC5=O)c2=O)C(=O)CCC3)cc1 | nt | nt | nt | 1.5 | nt | 2.7
COc1ccc2ccccc2c1/C=N\n1c(C)cc(C)c(C(N)=O)c1=O | nt | nt | nt | -5.4 | nt | 5.5
C=C(C)COc1ccc2c(c1)CC[C@@H]1[C@H]3C/C(=N/O)C(=O)[C@]3(C)CC[C@@H]21 | nt | nt | 14.2 | nt | nt | nt
CCOC(=O)c1[nH]c(C)c(C(=O)OCC(=O)N2CCc3ccccc32)c1C | 94.1 | 4.9 | -2.0 | -0.2 | -1.6 | 3.6
Nc1ccc(N(S(=O)(=O)c2ccccc2)S(=O)(=O)c2ccccc2)c(Cl)c1 | nt | nt | 87.1* | nt | nt | nt
COc1cccc(/C=N/n2c(SC)nnc2-c2ccccc2)c1OC | 105.3 | 21.8 | -16.9 | -1.7 | 8.0 | 20.9
O=C(Nc1ccc2oc(-c3ccc4ccccc4c3)nc2c1)c1ccc2c(c1)OCCO2 | nt | nt | nt | -9.0 | nt | 5.7
O=[N+]([O-])c1cccc(/C=N/NC2=CS(=O)(=O)C=C2)c1 | nt | nt | 6.2 | nt | nt | nt
Nc1cc(N)cc(-c2nc3ccccc3o2)c1 | 120.4 | -6.4 | 1.6 | nt | -0.5 | nt
COc1ccc2c(c1)c1c(C)c3cnccc3c(C)c1n2CCCN | nt | nt | 86.9* | nt | nt | nt
N=C1CCC[C@H]1C(=S)SCCC(N)=O | nt | nt | 9.2 | nt | nt | nt
C=CCOc1ccc(C2C(C(=O)c3cccs3)=C(O)C(=O)N2c2nnc(C)s2)cc1 (stereo not given) | 76.9 | -4.7 | 6.6 | -4.0 | 3.5 | 102.1*[fluorescence artefact?]
N#CC1=C(N)SC(N)=C(C#N)C1c1ccnc2ccccc12 | 88.9 | 3.8 | 9.1 | -0.4 | 10.9 | 59.5*
CC1CCC2(CC1)NC(=O)N(CC(=O)c1ccc[nH]1)C2=O (stereo not given) | 80.0 | 74.8* | -5.2 | 2.1 | 35.7 | 4.7
Cc1ccc(C(=O)ONc2ccc(N=NC(=O)c3ccccc3O)cc2)cc1 | 130.7 | 72.3* | 14.3 | 4.5 | 52.1* | -0.8

Bioassay records deposited in PubChem by several laboratories.
